Published values of several laboratories.
ALDH1A1: Aldehyde dehydrogenase 1A1 (ALDH1A1, Homo sapiens, UniProt P00352)
ALOX15: Polyunsaturated fatty acid lipoxygenase ALOX15 (ALOX15, Homo sapiens, UniProt P16050)

`COc1nc(-c2cccc(-c3ccccc3)c2C)ccc1CNCCNC(=O)CCCCCCCCCCC(=O)N1CCN(CCNC(=O)c2cc3c(=O)n4cccc(C)c4nc3n(CCc3cccs3)c2=N)CC1` has a Kd of 0.452 µM (Programmed cell death 1 ligand 1 (CD274, Homo sapiens, UniProt Q9NZQ7); binding, BLI).
`OC[C@H]1O[C@@H](Oc2ccc(O)c3cccc(O)c23)[C@H](O)[C@@H](O)[C@@H]1O` has an IC50 of < 10 µM (ALDH1A1; enzyme activity, inhibitor, fluorescence).
The IC50 of `COC(=O)C(C)n1nc(Cn2cc3cc(OCCF)c(Cl)cc3n2)c2ccccc2c1=O` (racemic) is reported as > 1 µM (Sphingosine 1-phosphate receptor 1 (S1PR1, Homo sapiens, UniProt P21453); ligand displacement, radioligand; cell membranes).
`[C-]#[N+]CCOCCOc1ccc2c(-c3ccccc3C(=O)OCC)c3ccc(=O)cc-3oc2c1` gave an IC50 of 20.8 µM (ALOX15; enzyme activity, inhibitor, absorbance).
With `COc1nc2ccc(Br)cc2cc1[C@@H](c1ccccc1)[C@@](O)(CCN(C)C)c1cccc2ccccc12` the IC50 was < 10 µM (ALDH1A1; enzyme activity, inhibitor, fluorescence).
With `CC(=O)N[C@H]1[C@H](O[C@H]2[C@H](O)[C@@H](NC(C)=O)C(O)O[C@@H]2CO)O[C@H](CO)[C@@H](O[C@@H]2O[C@H](CO)[C@@H](O)[C@H](O)[C@H]2NC(C)=O)[C@@H]1O` (some centres unmarked) the Kd was ~346 µM (MB (Equus caballus, UniProt P68082); binding).
The IC50 of `O=C1OC2(c3ccc(O)cc3Oc3cc(O)ccc32)c2ccccc21` is reported as 44.8 µM (ALOX15; enzyme activity, inhibitor, absorbance).
The IC50 of `NC/C(=C\F)COc1cccc(Cn2c(=S)[nH]c(=O)c3[nH]cnc32)c1` is reported as 13 µM (Thyroid peroxidase (Homo sapiens, UniProt P07202); enzyme activity, inhibitor).
With `CNC(=O)[C@H](Cc1c[nH]c2ccccc12)NC(=O)[C@@H](CC(=O)NO)CC(C)C` the IC50 was 0.00294 µM (Matrilysin (MMP7, Homo sapiens, UniProt P09237); enzyme activity, inhibitor).
The IC50 of `O=c1[nH]c(=O)c(Cc2cccc(C(F)(F)F)c2)c([C@H]2CC[C@H](c3ccccc3)CC2)[nH]1` is reported as > 1 µM (Solute carrier family 22 member 1 (SLC22A1, Homo sapiens, UniProt O15245); transporter uptake, inhibitor).
The Kd of `OC[C@H]1OC(O)[C@H](O)[C@@H](O)[C@@H]1O` (some centres unmarked) is reported as 1860 µM (Spliceosome RNA helicase DDX39B (DDX39B, Homo sapiens, UniProt Q13838); binding, MST).
